# Screening results (PubChem BioAssay)
# Not all results are given here.
# PGC1a Ac signal: raises PGC1a acetylation signal in U2OS cells; U2OS PGC1a acetylation AlphaScreen, overnight; activation, % at 15.6 µM; hit rate 0.21% among 350,000;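 active means every replicate reaching activation of at least 50%, whatever the mean replicate activation; inconclusive means replicates that disagree or another doubt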;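 further: hits raise the AlphaScreen acetylation signal above neutral controls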
#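 Incubation: overnight compound treatment, 37 °C. System: U2OS cells transduced with flag-tagged PGC1a and GCN5 acetyltransferase. Detection: AlphaScreen lysate read. Compound: single-point compound dosing.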
# G6PC hep suppr: PGC-1a acetylation activators affecting G6PC expression in hepatocytes; shares compounds with PGC1a Ac signal; primary mouse hepatocytes, G6PC mRNA qPCR, forskolin; 240 tested, under 10 active; AID 743463; G6PC suppression (normalized activity, % of positive control; higher = more suppression), % at 26 µM;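 active means dose curves showing G6PC suppression whose half-maximal dose is at most twice the top valid dose; inconclusive means flat curves with moderate negative activity, or unreliable fits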;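 further: G6PC expression relative to GAPDH housekeeping gene as delta delta Ct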
# PCK1 hep suppr: PGC-1a acetylation activator altering hepatocyte PCK1 expression; primary mouse hepatocytes, PCK1 mRNA qPCR, forskolin-stimulated; 230 tested, under 10 active; shares compounds with PGC1a Ac signal; PCK1 expression decrease, unspecified at 26 µM;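 active means compounds lowering PCK1 expression whose fitted half-maximal concentration is at most twice the top tested dose; inconclusive means flat fit with moderate opposite-direction effect, or poor fit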;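 further: higher delta delta Ct means lower PCK1 expression so positive values indicate hits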
# Hep PGC-1a down: hepatocyte PGC-1a expression change via PGC-1a acetylation activation; max activity (PGC-1a expression decrease), %; 240 tested, under 10 active; primary mouse hepatocytes, PGC-1a mRNA qPCR, forskolin; top dose 26 µM; shares compounds with PGC1a Ac signal;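 active means compound lowering PGC-1a expression with fitted half-maximal concentration at most twice its top tested dose; inconclusive means flat curve with moderate opposite-direction effect, or poor fit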
# Numbers stand for hits; - = inactive; ? = inconclusive; . = no result shown.
SMILES,PGC1a Ac signal,others
C=C1C(=O)[C@]23C[C@H]1CCC2[C@]1(C)CCC[C@@](C)(C(=O)O)C1C[C@@H]3O (stereo partly drawn),-,
COc1ccccc1C(=O)N1C(CC(=O)Nc2cc(Cl)ccc2C)C(=O)NC2CCCCC21 (stereo not drawn),-,
Cc1ccc(S(=O)(=O)Nc2ccc3c(c2)C(=O)N([C@H](C)CO)C[C@@H](C)[C@@H](CN(C)C(=O)NC(C)C)OCCCC[C@H](C)O3)cc1,-,
CCN(CC)c1ccc(N)cc1S(=O)(=O)Nc1ccccc1OC,57,G6PC hep suppr=-;PCK1 hep suppr=-;Hep PGC-1a down=-
CC(=O)N(C1=C(N2CCOCC2)C(=O)c2ccccc2C1=O)c1ccc(C(=O)O)cc1,-,
CCOc1ccc(N2C(=O)CC(Cc3ccc(Br)cc3)C2=O)cc1 (stereo not drawn),-,
Cc1cccc(NC(=O)CCC(=O)N/N=C/c2ccc(O)cc2O)c1,51.2,
O=C(C1CCC1)N1CCN(S(=O)(=O)c2ccccc2)CC1,?,G6PC hep suppr=-;PCK1 hep suppr=-;Hep PGC-1a down=-
CC(=O)c1cc(-c2ccccc2)n(CCC(=O)NC2CCCCC2)c1C,?,G6PC hep suppr=-;PCK1 hep suppr=-;Hep PGC-1a down=-
Fc1ccc(-c2nn3c(C4COc5ccccc5O4)nnc3s2)cc1 (stereo not drawn),55,G6PC hep suppr=-;PCK1 hep suppr=-;Hep PGC-1a down=-
CCC(=O)N(CC)c1nc(-c2ccc(OC)cc2)cs1,-,G6PC hep suppr=-;PCK1 hep suppr=-;Hep PGC-1a down=-
O=C(Cc1cccnc1)N1CC(=O)N2[C@H](CO)[C@@H](c3ccc(C#CC4CCCCC4)cc3)[C@H]2C1,-,
Cc1ccc(S(=O)(=O)N2CCN(C(=O)CSc3nc4ccccc4c(=O)[nH]3)CC2)c(C)c1,-,
CC(C)CC#Cc1ccc2c(c1)O[C@@H](CN(C)Cc1ccc3c(c1)OCO3)[C@H](C)CN([C@H](C)CO)S2(=O)=O,-,
Cc1cc(S(=O)(=O)NC(C)C)ccc1OCC(=O)Nc1ccc2c(c1)OCCO2,-,
CCCCCCC1CC(=O)NC(=S)N1 (stereo not drawn),-,
O=C(Cn1ncc(Cl)c(Cl)c1=O)NC(=O)NC1CCCCC1,-,
Cc1ccc(S(=O)(=O)N(CC2CO2)c2ccccc2[N+](=O)[O-])cc1 (stereo not drawn),-,
CC1(C)CCCN(C(=O)N2c3ccccc3Sc3ccccc32)C1,?,G6PC hep suppr=-;PCK1 hep suppr=-;Hep PGC-1a down=-
Cc1ccc(Nc2nnc(C)c3ccccc23)c(C)c1,?,G6PC hep suppr=-;PCK1 hep suppr=-;Hep PGC-1a down=-
CCCc1cc2c(cc1N(C)S(=O)(=O)c1ccccc1)OCO2,?,G6PC hep suppr=-;PCK1 hep suppr=-;Hep PGC-1a down=-
O=C(NCCCN1CCOCC1)c1ccccc1N1C(=O)[C@@H]2Cc3c([nH]c4ccccc34)C(c3ccccc3)N2C1=O (stereo partly drawn),320,G6PC hep suppr=-;PCK1 hep suppr=-;Hep PGC-1a down=-
COc1ccccc1/C=C(/C(=O)OCC(=O)NCc1ccccc1)c1ccccc1,-,
O=C(Cc1ccc(Cl)cc1)c1c[nH]c(C(=O)NCc2cccnc2)c1,65,G6PC hep suppr=-;PCK1 hep suppr=-;Hep PGC-1a down=-
COc1ccc2c(c1)CCc1c(C(=O)NCCCn3ccnc3)noc1-2,-,
SMILES,PGC1a Ac signal,others
CCOc1ccc(CC(=O)Nc2ccc(NC(=O)c3ccco3)cc2)cc1OCC,133,
CCCS(=O)(=O)Nc1cccc(-c2nc3cccnc3s2)c1,?,G6PC hep suppr=-;PCK1 hep suppr=-;Hep PGC-1a down=-
C=C1C(=O)[C@]23C[C@H]1CCC2[C@@]1(C)C(C[C@@H]3O)[C@](C)(C(=O)OC)CC[C@@H]1OC(C)=O (stereo partly drawn),-,
O=C(CCl)N=c1sccn1Cc1ccc(Cl)cc1Cl,-,
C[C@H]1CN([C@@H](C)CO)C(=O)c2cccc(NS(=O)(=O)c3ccc(F)cc3)c2O[C@H]1CN(C)Cc1ccc(C(F)(F)F)cc1,-,G6PC hep suppr=-;PCK1 hep suppr=-;Hep PGC-1a down=-
O=C(Cc1ccccc1)Nc1nc(-c2ccc(F)c(F)c2)cs1,62,G6PC hep suppr=-;PCK1 hep suppr=-;Hep PGC-1a down=-
Cc1nnc(SCC(=O)N2CCC(c3noc4ccc(F)cc34)CC2)s1,-,
O=C(NCC[C@@H]1CC[C@H](NS(=O)(=O)c2ccccc2)[C@@H](CO)O1)c1ccccc1F,-,
CCCNC(=O)N(C)C[C@H]1Oc2cc(C#CC(C)C)ccc2S(=O)(=O)N([C@@H](C)CO)C[C@H]1C,-,
OC(c1ccccc1)(C1CCCCC1)C(CN1CCOCC1)c1ccccc1 (stereo not drawn),57,
Cc1ccc(C)c(N2CCN(C(=O)CCCOc3cc(=O)n(C)c4ccccc34)CC2)c1,128.1,
C[C@H]1CN([C@@H](C)CO)C(=O)c2cccc(NC(=O)Nc3cccc4ccccc34)c2O[C@H]1CN(C)Cc1ccc(C(=O)Nc2ccccc2N)cc1,81,G6PC hep suppr=-;PCK1 hep suppr=-;Hep PGC-1a down=-
O=C1C=C(c2c(O)ccc3ccccc23)c2ccccc2C1=O,-,
COc1ccc2c3c([nH]c2c1)[C@@H](CO)N(C(=O)c1ccccc1)CC31CCN(S(=O)(=O)c2cccs2)CC1,-,
CCCc1cc(=O)oc2cc(C)cc(O)c12,-,
COc1cc(CCC(=O)Nc2cc(C)cc(C)c2)cc(OC)c1OC,-,
C=C[C@H]1CN2CCC1C[C@H]2[C@H](O)c1ccnc2ccc(OC)cc12 (stereo partly drawn),-,
COc1cc(-c2cnc3c(NC(C)=O)cc(-c4ccccc4CN(C)C)cn23)cc(OC)c1OC,?,G6PC hep suppr=-;PCK1 hep suppr=-;Hep PGC-1a down=-
COC(=O)c1ccc(NC(=O)c2cccnc2)cc1,127,PCK1 hep suppr=-;Hep PGC-1a down=?
C[C@H](CO)N1C[C@H](C)[C@@H](CN(C)CC2CC2)Oc2cc(-c3cccnc3)ccc2S1(=O)=O,-,
CC(C)(C)c1ccc(C(=O)c2c[nH]c(C(=O)NCc3cccnc3)c2)cc1,257,G6PC hep suppr=-;Hep PGC-1a down=?
Cc1c(OCc2ccc(C(=O)O)cc2)ccc2c(-c3ccccc3)cc(=O)oc12,-,G6PC hep suppr=-;PCK1 hep suppr=-;Hep PGC-1a down=-
Cc1ccc(S(=O)(=O)N2CCCC2)cc1C(=O)O,-,
COc1cc(CC(=O)OC2CCOC2=O)cc(OC)c1OC (stereo not drawn),57,
C[C@H](CO)N1C[C@H](C)[C@@H](CN(C)CC2CCOCC2)Oc2ncc(Br)cc2C1=O,-,
SMILES,PGC1a Ac signal,others
Cc1ccc(C)n1-c1ccc(-c2nnco2)cc1,-,
COc1ccc(C(=O)Nc2cccc(NC(=O)c3ccc(OC)c(OC)c3)n2)cc1OC,-,
O=C(Nc1ccc(-c2noc(-c3cccs3)n2)cc1)c1cccnc1,137,G6PC hep suppr=-;PCK1 hep suppr=-;Hep PGC-1a down=?
Cc1cccc(NC(=O)c2ccc([N+](=O)[O-])o2)n1,65.8,
Cc1ccc(NC(=O)c2c(C(F)(F)F)nn(C)c2SCc2ccc(Cl)cc2)cc1C,?,G6PC hep suppr=-;PCK1 hep suppr=-;Hep PGC-1a down=-
COc1cccc(N(CC(=O)N2CCN(Cc3ccccc3)CC2)S(C)(=O)=O)c1,-,
COc1ccc([N+](=O)[O-])c(S(=O)(=O)c2ccc(Cl)cc2)n1,-,
Cc1cc(=O)[nH]c(SCC(=O)N2CCc3ccccc3C2)n1,-,
CCC(CC)C(=O)c1c[nH]c(C(=O)NCc2ccccc2)c1,?,G6PC hep suppr=-;PCK1 hep suppr=-;Hep PGC-1a down=-
O=C(C[C@H]1C=C[C@H](NC(=O)Nc2ccc(C(F)(F)F)cc2)[C@@H](CO)O1)NCc1ccccn1,-,
CCOC(=O)c1sc2nc(C)nc(NCc3ccccc3OC)c2c1C,-,G6PC hep suppr=-;PCK1 hep suppr=-;Hep PGC-1a down=-
O=C(CC1S/C(=N/N=C/c2c[nH]c3ccccc23)NC1=O)Nc1ccccc1 (stereo not drawn),-,
O=C(Nc1ccc(-c2noc(CCc3ccccc3)n2)cc1)c1cccnc1,131,G6PC hep suppr=-;PCK1 hep suppr=-;Hep PGC-1a down=-
NC(=O)C1CCCc2c1[nH]c1ccc(Cl)cc21 (stereo not drawn),.,G6PC hep suppr=-;PCK1 hep suppr=-;Hep PGC-1a down=-
C[C@@H]1CN([C@@H](C)CO)C(=O)Cc2cc(NC(=O)Cc3ccccc3)ccc2O[C@H]1CN(C)C(=O)Nc1ccccc1,-,G6PC hep suppr=-;PCK1 hep suppr=-;Hep PGC-1a down=-
